Values belong to the compound of their own block, whether it stands above or below them. Activity calls are given as the source filed them. The rule behind the calls is not given here.
Assays:
[1] = target: T1, Glutamate NMDA receptor (Rattus norvegicus) (UniProt P35439+Q00959+Q00960+Q00961+Q62645+Q8VHN2+Q9R1M7); assay: Antagonist activity at NMDA receptor in rat cerebral cortex neurons assessed as 100 uM NMDA-induced current at 10 uM relative to control; assay type: functional, tissue-based; parameters: scale not given: the % may be the effect or the level left
Outline: (§1)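 Whole-cell currents were evoked by NMDA (50, 100, 5000 or 10000 µM) in a heterogeneous primary culture of rat cerebral cortex neurons. Compound was tested at 0.5-30 µM. Current amplitude was expressed as percent of the NMDA-alone control.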

[2] = target: T1, Glutamate NMDA receptor (Rattus norvegicus); assay: Antagonist activity at NMDA receptor in rat cerebral cortex neurons assessed as 100 uM NMDA-induced current at 1 uM relative to control; assay type: functional, tissue-based; parameters: scale not given: the % may be the effect or the level left; outline: as §1
[3] = target: T1, Glutamate NMDA receptor (Rattus norvegicus); assay: Antagonist activity at NMDA receptor in rat cerebral cortex neurons assessed as 50 uM NMDA-induced current at 0.5 uM relative to control; assay type: functional, tissue-based; parameters: scale not given: the % may be the effect or the level left; outline: as §1
[4] = target: T1, Glutamate NMDA receptor (Rattus norvegicus); assay: Antagonist activity at NMDA receptor in rat cerebral cortex neurons assessed as 50 uM NMDA-induced current at 30 uM relative to control; assay type: functional, tissue-based; parameters: scale not given: the % may be the effect or the level left; outline: as §1
[5] = target: T1, Glutamate NMDA receptor (Rattus norvegicus); assay: Antagonist activity at NMDA receptor in rat cerebral cortex neurons assessed as 50 uM NMDA-induced current at 1 uM relative to control; assay type: functional; parameters: scale not given: the % may be the effect or the level left; outline: as §1
Rattus norvegicus [6] = species on record: Rattus norvegicus; assay: Agonist activity at AMPA receptor in rat purkinje neurons assessed as potentiation of 500 uM glutamate-induced transmembrane current at 30 uM relative to glutamate; assay type: functional
Outline: (§2)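 Whole-cell patch-clamp on Purkinje neurons freshly dissociated from cerebellum of 14-18 day old rats. Slices were incubated 1 h in saline, then treated with Pronase and collagenase at 34 °C under O2 and triturated. Extracellular saline was HEPES-buffered, pH 7.32, with KCl/EGTA/ATP pipette solution. Agonist (kainate or glutamate) was applied with or without compound by fast perfusion. Potentiation was taken relative to the agonist-alone current.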

[7] = target: T1, Glutamate NMDA receptor (Rattus norvegicus); assay: Antagonist activity at NMDA receptor in rat cerebral cortex neurons assessed as 50 uM NMDA-induced current at 5 uM relative to control; assay type: functional, tissue-based; parameters: scale not given: the % may be the effect or the level left; outline: as §1
[8] = target: T1, Glutamate NMDA receptor (Rattus norvegicus); assay: Antagonist activity at NMDA receptor in rat cerebral cortex neurons assessed as 100 uM NMDA-induced current at 2 uM relative to control; assay type: functional, tissue-based; parameters: scale not given: the % may be the effect or the level left; outline: as §1
[9] = target: T1, Glutamate NMDA receptor (Rattus norvegicus); assay: Antagonist activity at NMDA receptor in rat cerebral cortex neurons assessed as 10000 uM NMDA-induced current at 0.5 uM relative to control; assay type: functional, tissue-based; parameters: scale not given: the % may be the effect or the level left; outline: as §1
Rattus norvegicus [10] = species on record: Rattus norvegicus; assay: Agonist activity at AMPA receptor in rat purkinje neurons assessed as potentiation of 4000 uM kainate-induced transmembrane current at 30 uM by patch-clamp technique relative to kainate; assay type: functional; outline: as §2
[11] = target: T1, Glutamate NMDA receptor (Rattus norvegicus); assay: Antagonist activity at NMDA receptor in rat cerebral cortex neurons assessed as 100 uM NMDA-induced current at 30 uM relative to control; assay type: functional, tissue-based; parameters: scale not given: the % may be the effect or the level left; outline: as §1
Rattus norvegicus [12] = species on record: Rattus norvegicus; assay: Agonist activity at AMPA receptor in rat purkinje neurons assessed as potentiation of 500 uM kainate-induced transmembrane current at 50 uM relative to kainate; assay type: functional; outline: as §2
Rattus norvegicus [13] = species on record: Rattus norvegicus; assay: Agonist activity at AMPA receptor in rat purkinje neurons assessed as increase in potentiation of kainate-induced transmembrane current at 30 uM by patch-clamp technique relative to S-ethyl-N-allyl-N',N'-dibenzylisothiourea hydroiodide; assay type: functional
[14] = target: T1, Glutamate NMDA receptor (Rattus norvegicus); assay: Antagonist activity at NMDA receptor in rat cerebral cortex neurons assessed as 50 uM NMDA-induced current at 10 uM relative to control; assay type: functional, tissue-based; parameters: scale not given: the % may be the effect or the level left; outline: as §1
[15] = target: T1, Glutamate NMDA receptor (Rattus norvegicus); assay: Antagonist activity at NMDA receptor in rat cerebral cortex neurons assessed as 5000 uM NMDA-induced current at 0.5 uM relative to control; assay type: functional, tissue-based; parameters: scale not given: the % may be the effect or the level left; outline: as §1
[16] = target: T1, Glutamate NMDA receptor (Rattus norvegicus); assay: Antagonist activity at NMDA receptor in rat cerebral cortex neurons assessed as 10000 uM NMDA-induced current at 2 uM relative to control; assay type: functional, tissue-based; parameters: scale not given: the % may be the effect or the level left; outline: as §1
Rattus norvegicus [17] = species on record: Rattus norvegicus; assay: Agonist activity at AMPA receptor in rat purkinje neurons assessed as potentiation of 1000 uM kainate-induced transmembrane current at 30 uM by patch-clamp technique relative to kainate; assay type: functional; outline: as §2
Rattus norvegicus [18] = species on record: Rattus norvegicus; assay: Agonist activity at AMPA receptor in rat purkinje neurons assessed as potentiation of glutamate-induced transmembrane current at 30 uM by patch-clamp technique relative to kainate; assay type: functional; outline: as §2
[19] = target: T1, Glutamate NMDA receptor (Rattus norvegicus); assay: Antagonist activity at NMDA receptor in rat cerebral cortex neurons assessed as 100 uM NMDA-induced current at 5 uM relative to control; assay type: functional, tissue-based; parameters: scale not given: the % may be the effect or the level left; outline: as §1
[20] = target: T1, Glutamate NMDA receptor (Rattus norvegicus); assay: Antagonist activity at NMDA receptor in rat cerebral cortex neurons assessed as 5000 uM NMDA-induced current at 30 uM relative to control; assay type: functional, tissue-based; parameters: scale not given: the % may be the effect or the level left; outline: as §1
[21] = target: T1, Glutamate NMDA receptor (Rattus norvegicus); assay: Antagonist activity at NMDA receptor in rat cerebral cortex neurons assessed as 50 uM NMDA-induced current at 2 uM relative to control; assay type: functional, tissue-based; parameters: scale not given: the % may be the effect or the level left; outline: as §1
[22] = target: T1, Glutamate NMDA receptor (Rattus norvegicus); assay: Antagonist activity at NMDA receptor in rat cerebral cortex neurons assessed as 100 uM NMDA-induced current at 0.5 uM relative to control; assay type: functional, tissue-based; parameters: scale not given: the % may be the effect or the level left; outline: as §1
[23] = target: T1, Glutamate NMDA receptor (Rattus norvegicus); assay: Antagonist activity at NMDA receptor in rat cerebral cortex neurons assessed as 5000 uM NMDA-induced current at 10 uM relative to control; assay type: functional, tissue-based; parameters: scale not given: the % may be the effect or the level left; outline: as §1
[24] = target: T1, Glutamate NMDA receptor (Rattus norvegicus); assay: Antagonist activity at NMDA receptor in rat cerebral cortex neurons assessed as 5000 uM NMDA-induced current at 1 uM relative to control; assay type: functional, tissue-based; parameters: scale not given: the % may be the effect or the level left; outline: as §1
[25] = target: T1, Glutamate NMDA receptor (Rattus norvegicus); assay: Antagonist activity at NMDA receptor in rat cerebral cortex neurons assessed as 10000 uM NMDA-induced current at 5 uM relative to control; assay type: functional, tissue-based; parameters: scale not given: the % may be the effect or the level left; outline: as §1
[26] = target: T1, Glutamate NMDA receptor (Rattus norvegicus); assay: Antagonist activity at NMDA receptor in rat cerebral cortex neurons assessed as 10000 uM NMDA-induced current at 10 uM relative to control; assay type: functional, tissue-based; parameters: scale not given: the % may be the effect or the level left; outline: as §1
[27] = target: T1, Glutamate NMDA receptor (Rattus norvegicus); assay: Antagonist activity at NMDA receptor in rat cerebral cortex neurons assessed as 10000 uM NMDA-induced current at 30 uM relative to control; assay type: functional, tissue-based; parameters: scale not given: the % may be the effect or the level left; outline: as §1
[28] = target: T1, Glutamate NMDA receptor (Rattus norvegicus); assay: Antagonist activity at NMDA receptor in rat cerebral cortex neurons assessed as 10000 uM NMDA-induced current at 1 uM relative to control; assay type: functional, tissue-based; parameters: scale not given: the % may be the effect or the level left; outline: as §1
[29] = target: T1, Glutamate NMDA receptor (Rattus norvegicus); assay: Antagonist activity at NMDA receptor in rat cerebral cortex neurons assessed as 5000 uM NMDA-induced current at 2 uM relative to control; assay type: functional, tissue-based; parameters: scale not given: the % may be the effect or the level left; outline: as §1
[30] = target: T1, Glutamate NMDA receptor (Rattus norvegicus); assay: Antagonist activity at NMDA receptor in rat cerebral cortex neurons assessed as 5000 uM NMDA-induced current at 5 uM relative to control; assay type: functional, tissue-based; parameters: scale not given: the % may be the effect or the level left; outline: as §1
Rattus norvegicus [31] = species on record: Rattus norvegicus; assay: Agonist activity at AMPA receptor in rat purkinje neurons assessed as potentiation of kainate-induced transmembrane current at 30 uM by patch-clamp technique relative to kainate; assay type: functional; outline: as §2

- Activity [1]: 23%
- Activity [2]: 48%
- Activity [3]: 98%
- Activity [4]: 11%
- Activity [5]: 68%
- fold change (FC) (Rattus norvegicus [6]): 26.9
- Activity [7]: 34%
- Activity [8]: 55%
- Activity [9]: 45%
- Activity (Rattus norvegicus [10]): 132%
- Activity [11]: 8%
- Activity (Rattus norvegicus [12]): Active
- Activity (Rattus norvegicus [13]): 5%
- Activity [14]: 31%
- Activity [15]: 59%
- Activity [16]: 26%
- Activity (Rattus norvegicus [17]): 290%
- Activity (Rattus norvegicus [18]): Active
- Activity [19]: 35%
- Activity [20]: 4%
- Activity [21]: 48%
- Activity [22]: 99%
- Activity [23]: 14%
- Activity [24]: 35%
- Activity [25]: 16%
- Activity [26]: 10%
- Activity [27]: 3%
- Activity [28]: 35%
- Activity [29]: 36%
- Activity [30]: 20%
- Activity (Rattus norvegicus [31]): Active
SMILES: C=CC/N=C(\SCC)N(Cc1ccccc1)Cc1ccccc1

- fold change (FC) (Rattus norvegicus [6]): 7
- Activity (Rattus norvegicus [10]): 60%
- Activity (Rattus norvegicus [12]): Active
- Activity (Rattus norvegicus [17]): 150%
- Activity (Rattus norvegicus [18]): Active
- Activity (Rattus norvegicus [31]): Active
SMILES: NS(=O)(=O)c1cc2c(cc1Cl)NC(C1CC3C=CC1C3)NS2(=O)=O (configuration not stated)

Reference: ChEMBL document CHEMBL1153824, “Novel isothiourea derivatives as potent neuroprotectors and cognition enhancers: synthesis, biological and physicochemical properties” (J Med Chem, 2009)
